From ChEMBL document CHEMBL1157808, “Synthesis and biological evaluation of phenolic 4,5-dihydroisoxazoles and 3-hydroxy ketones as estrogen receptor alpha and beta agonists” (Bioorg Med Chem, 2010)
Activity calls are given as the source filed them. The rule behind the calls is not given here.

Assays:
[1] = target: Estrogen receptor beta (Homo sapiens) (UniProt Q92731); experiment: Agonist activity at ERbeta expressed in HEK293 cells at 10 uM after 24 hrs by luciferase reporter gene assay relative to 3,17-beta-estradiol; format: functional, cell-based
Estrogen receptor beta (Homo sapiens), sequence (Q92731 whole entry): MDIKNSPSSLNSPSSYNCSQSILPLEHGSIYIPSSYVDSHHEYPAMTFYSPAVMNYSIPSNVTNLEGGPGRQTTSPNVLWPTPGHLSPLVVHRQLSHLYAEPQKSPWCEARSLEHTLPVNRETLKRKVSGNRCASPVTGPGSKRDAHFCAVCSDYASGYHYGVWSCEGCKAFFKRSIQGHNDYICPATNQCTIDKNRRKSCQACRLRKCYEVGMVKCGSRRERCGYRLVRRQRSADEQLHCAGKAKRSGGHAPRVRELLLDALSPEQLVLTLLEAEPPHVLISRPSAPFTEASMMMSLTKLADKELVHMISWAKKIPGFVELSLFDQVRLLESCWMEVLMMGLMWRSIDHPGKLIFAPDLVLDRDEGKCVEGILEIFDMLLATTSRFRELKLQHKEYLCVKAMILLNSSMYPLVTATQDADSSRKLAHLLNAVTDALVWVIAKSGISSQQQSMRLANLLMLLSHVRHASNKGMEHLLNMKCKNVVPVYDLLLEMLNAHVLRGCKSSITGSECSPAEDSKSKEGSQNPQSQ
How it was run: (§1)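 HEK293 cells (no endogenous ER) in phenol-free DMEM with 5% delipidated FBS were transfected for 4 h with 5 ng ERα or ERβ expression vector, 75 ng pERE2TATA-LUC reporter and 20 ng pCMVβ. Cells then received 10 μM compound, 10 nM E2 or vehicle (0.1% v/v) for 24 h. Luciferase was normalized to β-galactosidase and expressed as 100% × (test − vehicle)/(E2 − vehicle). Values are means of at least three independent transfections.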

[2] = target: T1, Estrogen receptor (Homo sapiens) (UniProt P03372); experiment: Agonist activity at ERalpha expressed in HEK293 cells at 10 uM after 24 hrs by luciferase reporter gene assay relative to 3,17-beta-estradiol; format: functional, cell-based; how it was run: as §1
T1 sequence (whole entry): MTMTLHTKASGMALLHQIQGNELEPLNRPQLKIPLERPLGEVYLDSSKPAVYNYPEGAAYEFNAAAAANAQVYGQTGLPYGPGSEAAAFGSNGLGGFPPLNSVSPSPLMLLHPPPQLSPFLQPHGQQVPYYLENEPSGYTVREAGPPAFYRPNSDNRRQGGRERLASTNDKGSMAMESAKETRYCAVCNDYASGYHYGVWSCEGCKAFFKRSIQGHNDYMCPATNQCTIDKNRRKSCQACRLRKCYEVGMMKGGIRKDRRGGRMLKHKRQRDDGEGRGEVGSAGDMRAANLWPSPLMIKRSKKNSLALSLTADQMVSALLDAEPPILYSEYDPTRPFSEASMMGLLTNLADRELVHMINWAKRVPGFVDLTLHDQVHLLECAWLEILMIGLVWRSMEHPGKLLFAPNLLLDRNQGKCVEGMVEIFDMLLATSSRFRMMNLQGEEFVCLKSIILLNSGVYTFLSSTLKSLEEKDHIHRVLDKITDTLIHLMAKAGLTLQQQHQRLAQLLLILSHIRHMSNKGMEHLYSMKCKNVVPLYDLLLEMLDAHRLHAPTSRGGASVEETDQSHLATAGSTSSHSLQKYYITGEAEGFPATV

Homo sapiens = species: Homo sapiens; experiment: Selectivity ratio of relative binding affinity for human ERalpha to relative binding affinity for human ERbeta
How it was run: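 COS-1 cells in DMEM with 10% delipidated FBS were transfected for 24 h with human ERα or ERβ vector (pSG5-hERα/β). Cells were washed, lysed in 0.5 M NaOH at 56 °C for 15 min and counted by scintillation, with nonspecific binding subtracted.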

[3] = target: T1, Estrogen receptor (Homo sapiens); experiment: Induction of ERalpha-mediated pS2 gene expression in human MCF7 cells at 10 nM after 24 hrs by real-time quantitative PCR analysis; format: cell-based
How it was run: (§2)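 MCF-7 cells were grown overnight in phenol red-free DMEM with 5% charcoal-stripped FBS. They were then exposed to ligand at 10 nM final or to solvent for 6 h or 24 h. Total RNA was extracted and reverse-transcribed. pS2 mRNA was measured by TaqMan real-time qPCR with RPLPO as reference and reported as fold change relative to control.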

[4] = target: T1, Estrogen receptor (Homo sapiens); experiment: Induction of ERalpha-mediated pS2 gene expression in human MCF7 cells at 10 nM after 6 hrs by real-time quantitative PCR analysis relative to control; format: cell-based; how it was run: as §2
[5] = target: T1, Estrogen receptor (Homo sapiens); experiment: Antagonist activity at ERalpha in human MCF7 cells assessed as decrease in 3,17-beta-estradiol-induced pS2 gene expression at 1 uM after 24 hrs by real-time quantitative PCR analysis; format: functional, cell-based
How it was run: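 Competition format: MCF-7 cells were first grown overnight in phenol red-free DMEM with 5% charcoal-stripped FBS. They were then co-treated for 24 h with 10 nM E2 plus 1 μM compound. Total RNA was extracted and pS2 mRNA was quantified by TaqMan real-time qPCR, normalized to RPLPO.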

[6] = Selectivity for ERalpha over ERbeta
[7] = target: T1, Estrogen receptor (Homo sapiens); experiment: Induction of ERalpha-mediated pS2 gene expression in human MCF7 cells at 10 uM after 24 hrs by real-time quantitative PCR analysis; format: cell-based
[8] = target: T1, Estrogen receptor (Homo sapiens); experiment: Ratio of compound to 3,17-beta-estradiol binding affinity at ERalpha expressed in COS-1 cells

Row | SMILES | Activity [1] | Activity [2] | Ratio (Homo sapiens) | Activity [3] | fold change (FC) [4] | inhibition [5] | Selectivity ratio [6] | Activity [7] | Ratio [8]
1 | CC1(c2ccccc2)CC(CCCc2ccc(O)cc2)=NO1 (single isomer, unassigned; 46a) | -0.9% | 14.4% | 13 |  |  |  |  |  | 
2 | CC1(c2ccccc2)CC(CCCc2ccc(O)cc2)=NO1 (single isomer, unassigned; 46b) | 10.6% | 13.6% | 1 |  |  |  |  |  | 
3 | O=C(CCCc1ccc(O)cc1)CC(O)c1ccccc1 (single isomer, unassigned; 50a) | 170% | 139% | 4 | inactive |  | 23% |  | inactive | 2
4 | O=C(CCCc1ccc(O)cc1)CC(O)c1ccccc1 (single isomer, unassigned; 50b) | 155% | 140% | 5 | Active |  | 29% |  |  | 

Results, then the compound that gave them:

Row | Activity [1] | Activity [2] | Ratio (Homo sapiens) | Activity [3] | fold change (FC) [4] | inhibition [5] | Selectivity ratio [6] | Activity [7] | Ratio [8] | SMILES
5 | 44.7% | 104% | 157 | inactive | 1.8 | 32% | 2 |  |  | Oc1ccc(CCCC2=NOC(c3ccccc3)C2)cc1 (single isomer, unassigned; 45a)
6 | 77.1% | 65% | 41 | inactive |  | 27% |  | inactive |  | Oc1ccc(CCCC2=NOC(c3ccccc3)C2)cc1 (single isomer, unassigned; 45b)
7 | 17.2% | 11.5% | 1 |  |  |  |  |  |  | c1ccc(CCCC2=NOC(c3ccccc3)C2)cc1 (stereo in doubt; 43b)
